Assay results taken from ChEMBL document CHEMBL1127450, “Synthesis and antiviral activity evaluation of some aminoadamantane derivatives” (1994).
Converted amounts (≈) assume the structure as drawn.

Tests used:
Assay type in all cases: functional
[1] = tested on: HEF; assay: Tested for minimum inhibitory concentration required to reduce virus-induced cytopathicity by 50% on HEF cell line infected with thymidine kinase-deficient herpes simplex virus type 1 (TK-HSV-1); details: Homo sapiens
Outline: (§1)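 Human embryonic skin-muscle fibroblasts (HEF) were infected with the stated virus. The value is the concentration that reduces virus-induced cytopathicity by 50%. Values are averages of at least two separate experiments.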

[2] = tested on: CCRF-CEM; assay: Tested for minimum inhibitory concentration required to reduce virus-induced cytopathicity by 50% on CEM cell line infected with HIV-2 virus; details: Homo sapiens
[3] = tested on: Vero; assay: Tested for minimum inhibitory concentration required to reduce virus-induced cytopathicity by 50% on vero cell line infected with semliki forest virus; details: Chlorocebus sabaeus
Outline: (§2)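 HeLa (human epithelial), MDCK (Madin-Darby canine kidney) or Vero (African green monkey kidney) cells were infected with the stated virus. The value is the concentration that reduces virus-induced cytopathicity by 50%. Values are averages of at least two separate experiments.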

[4] = tested on: HeLa; assay: Tested for minimum inhibitory concentration required to reduce virus-induced cytopathicity by 50% on HeLa cell line infected with polio 1 virus; details: Homo sapiens; outline: as §2
[5] = tested on: HEF; assay: Tested for minimum inhibitory concentration required to reduce virus-induced cytopathicity by 50% on HEF cell line infected with HSV-1 virus; details: Homo sapiens; outline: as §1
[6] = tested on: CCRF-CEM; assay: Tested for minimum inhibitory concentration required to reduce virus-induced cytopathicity by 50% was evaluated on CEM cell line infected with HIV-1 virus; details: Homo sapiens
[7] = tested on: Vero; assay: Tested for minimum inhibitory concentration required to reduce virus-induced cytopathicity by 50% on vero cell line infected with coxsackie B4 virus; details: Chlorocebus sabaeus; outline: as §2
[8] = tested on: Vero; assay: Tested for minimum inhibitory concentration required to reduce virus-induced cytopathicity by 50% on vero cell line infected with parainfluenza 3 virus; details: Chlorocebus sabaeus; outline: as §2
[9] = tested on: HeLa; assay: Tested for minimum inhibitory concentration required to cause a microscopically detectable alteration of normal cell morphology by 50% on HeLa cell line; details: Homo sapiens
Outline: (§3)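 HeLa (human epithelial), MDCK (Madin-Darby canine kidney) or Vero (African green monkey kidney) cells were scored by microscopy. The value is the minimum concentration that causes a detectable alteration of normal cell morphology. Values are averages of at least two separate experiments.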

[10] = tested on: HEF; assay: Tested for minimum inhibitory concentration required to cause a microscopically detectable alteration of normal cell morphology by 50% on HEF cell line; details: Homo sapiens
Outline: (§4)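 Human embryonic skin-muscle fibroblasts (HEF) were used. The value is the minimum concentration that causes a microscopically detectable alteration of normal cell morphology. Values are averages of at least two separate experiments.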

[11] = tested on: MDCK; assay: Tested for minimum inhibitory concentration required to cause a microscopically detectable alteration of normal cell morphology by 50% on MDCK cell line; details: Canis lupus familiaris; outline: as §3
[12] = tested on: Vero; assay: Tested for minimum inhibitory concentration required to reduce virus-induced cytopathicity by 50% on vero cell line infected with Reo 1 virus; details: Chlorocebus sabaeus; outline: as §2
[13] = tested on: Vero; assay: Tested for minimum inhibitory concentration required to cause a microscopically detectable alteration of normal cell morphology by 50% on Vero cell line; details: Chlorocebus sabaeus; outline: as §3
[14] = tested on: HEF; assay: Tested for minimum inhibitory concentration required to reduce […] by 50% on HEF cell line; details: Homo sapiens
Outline: (§5)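 Human embryonic lung fibroblasts (HEF) were used for cell proliferation. The value is the concentration that reduces cell proliferation by 50%. Values are averages of at least two separate experiments.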

[15] = tested on: CCRF-CEM; assay: Tested for minimum inhibitory concentration required to reduce virus-induced cell viability by 50% on CEM cell line; details: Homo sapiens
[16] = tested on: HeLa; assay: Tested for minimum inhibitory concentration required to reduce virus-induced cytopathicity by 50% on HeLa cell line infected with RSV virus; details: Homo sapiens; outline: as §2
[17] = tested on: HEF; assay: Tested for minimum inhibitory concentration required to reduce virus-induced cytopathicity by 50% on HEF cell line infected with vesicular stomatitis virus; details: Homo sapiens; outline: as §1
[18] = tested on: MDCK; assay: Tested for minimum inhibitory concentration required to reduce virus-induced cytopathicity by 50% on MDCK cell line infected with influenza B virus; details: Canis lupus familiaris; outline: as §2
[19] = tested on: MDCK; assay: Tested for minimum inhibitory concentration required to reduce virus-induced cytopathicity by 50% on MDCK cell line infected with influenza A virus; details: Canis lupus familiaris; outline: as §2
[20] = tested on: Vero; assay: Tested for minimum inhibitory concentration required to reduce virus-induced cytopathicity by 50% on vero cell line infected with sindbis virus; details: Chlorocebus sabaeus; outline: as §2
[21] = tested on: HEF; assay: Tested for minimum inhibitory concentration required to reduce virus-induced cytopathicity by 50% on HEF cell line infected with vaccinia virus; details: Homo sapiens; outline: as §1
[22] = tested on: HEF; assay: Tested for minimum inhibitory concentration required to reduce virus-induced cytopathicity by 50% on HEF cell line infected with HSV-2 virus; details: Homo sapiens; outline: as §1
[23] = tested on: HeLa; assay: tested for minimum inhibitory concentration required to cause a microscopically detectable alteration of normal cell morphology by 50% on HeLa cell line; details: Homo sapiens; outline: as §3
[24] = tested on: Vero; assay: Tested for minimum inhibitory concentration required to cause a microscopically detectable alteration of normal cell morphology by 50% on vero cell line; details: Chlorocebus sabaeus; outline: as §3
[25] = tested on: CCRF-CEM; assay: tested for minimum inhibitory concentration required to reduce virus-induced cell viability by 50% on CEM cell line; details: Homo sapiens
[26] = tested on: MDCK; assay: tested for minimum inhibitory concentration required to cause a microscopically detectable alteration of normal cell morphology by 50% on MDCK cell line; details: Canis lupus familiaris; outline: as §3
[27] = tested on: HEF; assay: tested for minimum inhibitory concentration required to reduce […] by 50% on HEF cell line; details: Homo sapiens; outline: as §5
[28] = tested on: Vero; assay: tested for minimum inhibitory concentration required to cause a microscopically detectable alteration of normal cell morphology by 50% on vero cell line; details: Chlorocebus sabaeus; outline: as §3
[29] = tested on: Vero; assay: tested for minimum inhibitory concentration required to reduce virus-induced cytopathicity by 50% on vero cell line infected with sindbis virus; details: Chlorocebus sabaeus; outline: as §2
[30] = tested on: HEF; assay: tested for minimum inhibitory concentration required to reduce virus-induced cytopathicity by 50% on HEF cell line infected with HSV-2 virus; details: Homo sapiens; outline: as §1
[31] = tested on: HEF; assay: tested for minimum inhibitory concentration required to reduce virus-induced cytopathicity by 50% on HEF cell line infected with vesicular stomatitis virus; details: Homo sapiens; outline: as §1
[32] = tested on: HEF; assay: tested for minimum inhibitory concentration required to cause a microscopically detectable alteration of normal cell morphology by 50% on HEF cell line; details: Homo sapiens; outline: as §4
[33] = tested on: Vero; assay: tested for minimum inhibitory concentration required to reduce virus-induced cytopathicity by 50% on vero cell line infected with coxsackie B4 virus; details: Chlorocebus sabaeus; outline: as §2
[34] = tested on: CCRF-CEM; assay: tested for minimum inhibitory concentration required to reduce virus-induced cytopathicity by 50% on CEM cell line infected with HIV-2 virus; details: Homo sapiens
[35] = tested on: HEF; assay: tested for minimum inhibitory concentration required to reduce virus-induced cytopathicity by 50% on HEF cell line infected with vaccinia virus; details: Homo sapiens; outline: as §1
[36] = tested on: Vero; assay: tested for minimum inhibitory concentration required to reduce virus-induced cytopathicity by 50% on vero cell line infected with semliki forest virus; details: Chlorocebus sabaeus; outline: as §2
[37] = tested on: Vero; assay: tested for minimum inhibitory concentration required to reduce virus-induced cytopathicity by 50% on vero cell line infected with Reo 1 virus; details: Chlorocebus sabaeus; outline: as §2
[38] = tested on: HeLa; assay: tested for minimum inhibitory concentration required to reduce virus-induced cytopathicity by 50% on HeLa cell line infected with polio 1 virus; details: Homo sapiens; outline: as §2
[39] = tested on: CCRF-CEM; assay: tested for minimum inhibitory concentration required to reduce virus-induced cytopathicity by 50% was evaluated on CEM cell line infected with HIV-1 virus; details: Homo sapiens
[40] = tested on: Vero; assay: Tested for minimum inhibitory concentration required to reduce virus-induced cytopathicity by 50% on vero cell line infected with semliki forest; details: Chlorocebus sabaeus; outline: as §2
[41] = tested on: CCRF-CEM; assay: Tested for minimum inhibitory concentration required to reduce virus-induced cell viability by 50% on CEM cell line.; details: Homo sapiens

SMILES	MIC50 [1] [µg/mL]	MIC50 [2] [µg/mL]	MIC50 [3] [µg/mL]	MIC50 [4] [µg/mL]	MIC50 [5] [µg/mL]	MIC50 [6] [µg/mL]	MIC50 [7] [µg/mL]	MIC50 [8] [µg/mL]	MIC50 [9] [µg/mL]	MIC50 [10] [µg/mL]	MIC50 [11] [µg/mL]	MIC50 [12] [µg/mL]	MIC50 [14] [µg/mL]	MIC50 [16] [µg/mL]	MIC50 [17] [µg/mL]	MIC50 [18] [µg/mL]	MIC50 [19] [µg/mL]	MIC50 [20] [µg/mL]	MIC50 [21] [µg/mL]	MIC50 [22] [µg/mL]	further results
NC1CC12C1CC3CC(C1)CC2C3 (configuration not stated)	> 20	> 8	> 40	> 20	> 20	> 8	> 40	> 40	40 (≈ 226 µM)	40 (≈ 226 µM)	100 (≈ 564 µM)	> 40	80 (≈ 451 µM)	30 (≈ 169 µM)	> 20	> 100	30 (≈ 169 µM)	> 40	> 20	> 20	MIC50 [13]: 100 µg/mL (≈ 564 µM); MIC50 [15]: 32 µg/mL (≈ 180 µM)
CCN1CCCC12C1CC3CC(C1)CC2C3 (configuration not stated)	≥ 400	> 200	> 400	> 400	> 400	> 200	> 400	> 400	–	> 400	> 200	> 400	> 200	> 200	≥ 400	> 200	2.4 (≈ 10.9 µM)	> 400	> 400	> 400	MIC50 [23]: > 400 µg/mL; MIC50 [24]: > 400 µg/mL; MIC50 [15]: > 200 µg/mL
C1CN(CC2CC2)C2(C1)C1CC3CC(C1)CC2C3 (configuration not stated)	≥ 400	–	–	–	300 (≈ 1220 µM)	–	–	> 400	–	–	–	–	–	≥ 150	–	> 100	≥ 40	–	–	–	MIC50 [25]: > 200 µg/mL; MIC50 [23]: > 400 µg/mL; MIC50 [26]: 100 µg/mL (≈ 407 µM); MIC50 [27]: > 200 µg/mL; MIC50 [28]: > 400 µg/mL; MIC50 [29]: > 400 µg/mL; MIC50 [30]: > 400 µg/mL; MIC50 [31]: 150 µg/mL (≈ 611 µM); MIC50 [32]: > 400 µg/mL; MIC50 [33]: > 400 µg/mL; MIC50 [34]: > 200 µg/mL; MIC50 [35]: 100 µg/mL (≈ 407 µM); MIC50 [36]: > 400 µg/mL; MIC50 [37]: > 400 µg/mL; MIC50 [38]: > 400 µg/mL; MIC50 [39]: > 200 µg/mL
NCC1CC12C1CC3CC(C1)CC2C3 (configuration not stated)	> 20	> 8	–	> 10	> 20	> 8	> 20	> 20	20 (≈ 105 µM)	40 (≈ 209 µM)	20 (≈ 105 µM)	> 20	28 (≈ 146 µM)	≥ 15	> 20	> 20	0.8 (≈ 4.18 µM)	> 20	> 20	> 20	MIC50 [40]: > 20 µg/mL; MIC50 [24]: 40 µg/mL (≈ 209 µM); MIC50 [15]: 14 µg/mL (≈ 73.2 µM)
O=C(Nc1ccc(Cl)cc1)N1CCCC12C1CC3CC(C1)CC2C3 (configuration not stated)	> 20	> 1.6	> 70	> 70	> 20	> 1.6	> 70	> 70	100 (≈ 290 µM)	40 (≈ 116 µM)	20 (≈ 58 µM)	> 70	150 (≈ 435 µM)	> 20	> 20	> 20	2.4 (≈ 6.96 µM)	> 70	> 20	> 20	MIC50 [24]: 100 µg/mL (≈ 290 µM); MIC50 [41]: 3.4 µg/mL (≈ 9.86 µM)
CNC1CC12C1CC3CC(C1)CC2C3 (configuration not stated)	> 40	> 8	> 70	> 100	> 70	> 8	> 70	> 70	200 (≈ 1050 µM)	100 (≈ 523 µM)	100 (≈ 523 µM)	> 70	90 (≈ 470 µM)	> 150	> 40	> 100	1.2 (≈ 6.27 µM)	> 70	> 70	> 70	MIC50 [13]: 100 µg/mL (≈ 523 µM); MIC50 [15]: 75 µg/mL (≈ 392 µM)
